Shown are actives, neighbours in structure and some others; about 2.1% of the full set was active somewhere.
SR-BI DiI-HDL act – activators of SR-BI mediated DiI-HDL uptake, primary screen, ldlA[mSR-BI] CHO cells, DiI fluorescence. 320,000 compounds, 0.096% hits. activation, % at 12.5 µM. 3 h; 100 = double the neutral-control signal;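 active = mean replicate activation of at least 60% and every replicate at or above 60%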;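 also: 0% = median plate neutral-control signal and 100% = twice that signal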
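material = CHO ldlA[mSR-BI] cells | medium = Ham's F12 with 0.5% BSA, HEPES 25 mM, pH 7.4 | reagent = fluorescent DiI-HDL, 10 µg/mL final | compound dosing = single-point compound dose | incubation = 3 h, 37 °C | measured by = bottom-read fluorescence, 550/595 nm | measure = HDL uptake via cellular fluorescence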
miR122 inh – miR-122 Renilla sensor signal increase in Huh7, primary screen, miR-122 inhibitor project, cell-based, single point, plate reader; AID 602342, 2012; activation (reporter increase), % at 12.5 µM; Huh7 miR-122 Renilla luciferase sensor, 48 h; neutral wells = 0, positive control = 100; 340,000 compounds, 0.3% hits;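 active = mean replicate activation score at least 90 and every replicate individually at or above 90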;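 also: higher luciferase means less miR-122 activity so hits act as miR-122 inhibitors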
ARNT TACC3 PPI – disruptors of ARNT/TACC3 protein interaction, primary screen, biochemical, AlphaScreen, single concentration | AlphaScreen His-ARNT PAS-B/GST-TACC3 binding, luminescence; TACC3 fragment carries E629A point mutation | inhibition, % at 9.99 µM | 390,000 compounds, 0.66% hits | AID 623870, 2012;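 active = mean inhibition of replicates at least 50% and at least half of replicates each reaching 50%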;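 also: 0% = complete ARNT plus TACC3 wells and 100% = ARNT alone without TACC3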
CAL PDZ FP-1 – untagged CAL PDZ binding inhibitors, primary screen, biochemical, fluorescence polarization, HTS; purified CAL PDZ, TMR-peptide fluorescence polarization, 1 h; Golgi-associated PDZ and coiled-coil motif-containing protein (Homo sapiens), Q9HD26; 300,000 compounds, 0.92% hits; inhibition, % at 24.9 µM;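 active = mean inhibition of at least 30% with at least half of replicates also reaching 30%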;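 also: 0% = DMSO neutral control and 100% = excess unlabeled competitor peptide PRC23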
SR-BI DiI inh – inhibitors of SR-BI mediated HDL lipid uptake, primary screen, ldlA[mSR-BI] cells, fluorescence, single point; Scavenger receptor class B member 1 (Mus musculus), Q61009; ldlA[mSR-BI] CHO cells, DiI-HDL uptake fluorescence, 3 h; AID 488896, 2010; 320,000 compounds, 0.96% hits; inhibition, % at 12.5 µM;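 active = mean replicate inhibition of at least 70% and a set share of replicates each scoring 70 or more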;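 also: 0% = median of neutral control wells and 100% = median of positive control wells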
Target sequence (Q61009 whole entry, looked up): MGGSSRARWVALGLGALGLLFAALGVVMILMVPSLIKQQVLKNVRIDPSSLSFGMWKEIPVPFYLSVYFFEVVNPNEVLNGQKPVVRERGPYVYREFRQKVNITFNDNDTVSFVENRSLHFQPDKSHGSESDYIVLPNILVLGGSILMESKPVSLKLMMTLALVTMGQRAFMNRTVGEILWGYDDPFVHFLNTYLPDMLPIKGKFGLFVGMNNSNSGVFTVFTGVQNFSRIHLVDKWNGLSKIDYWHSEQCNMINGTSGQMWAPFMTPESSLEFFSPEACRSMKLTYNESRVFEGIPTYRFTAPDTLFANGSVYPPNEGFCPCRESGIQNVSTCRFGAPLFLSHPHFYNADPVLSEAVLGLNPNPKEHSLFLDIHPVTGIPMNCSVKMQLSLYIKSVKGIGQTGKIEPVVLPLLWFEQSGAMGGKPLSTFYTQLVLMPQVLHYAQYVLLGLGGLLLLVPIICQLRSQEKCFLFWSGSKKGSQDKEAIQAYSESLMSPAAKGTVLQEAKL
CAL PDZ FP-2 – CAL PDZ peptide-binding inhibitors, primary screen, biochemical, fluorescence polarization, Cer-tagged CAL PDZ, HTS; purified CAL PDZ, TMR-peptide fluorescence polarization, 1 h; inhibition, % at 20 µM; 330,000 compounds, 0.02% hits;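 active = highest replicate inhibition of at least 40%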;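 also: plate controls were DMSO neutral control wells for no effect and unlabeled competitor peptide control wells for full effect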
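material = purified tagged CAL PDZ domain construct (CerCALP) | compound dosing = 20 µM, one dose | times = 1 h at RT | measured by = fluorescence polarization from S- and P-plane intensities, G-factor corrected | read-out = inhibition from polarization loss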
Active calls of the source: *; ? = inconclusive; . = no result shown; + = active, no number; [ ] = remark or other dose.

SMILES	SR-BI DiI-HDL act	miR122 inh	ARNT TACC3 PPI	CAL PDZ FP-1	SR-BI DiI inh	CAL PDZ FP-2
CCOc1ccccc1C=NNC(=O)CCCCC(=O)NN=Cc1ccccc1OCC	-81	-16	.	.	81*	-1
C[C@@H]1CN([C@@H](C)CO)C(=O)c2cc(NS(=O)(=O)c3ccc(Cl)cc3)ccc2O[C@H]1CN(C)CC1CC1	.	-2[16.7 µM]	-2	.	.	.
COc1ccc(Br)cc1CNc1ccc2[nH]c(=O)[nH]c2c1	3	-9	11	67*	-3	-1
Cc1ccc(C)c(-n2cc(CNCCc3cnccn3)c(-c3ccccc3)n2)c1	.	-4	2	53*	.	-1
O=C(c1nc2ccccn2c1CNCCCn1ncc2ccccc21)N1CCOCC1	26	.	5	9	-26	0
O=C(NCc1cccnc1)c1cc(-c2ccccc2)on1	1	-1	-1	-4	-1	-2
COc1ccc(NC(=O)N(C)C[C@@H]2OCCCC[C@@H](C)Oc3ccc(NS(=O)(=O)c4c(C)noc4C)cc3C(=O)N([C@H](C)CO)C[C@H]2C)cc1	.	-7[16.7 µM]	1	.	.	.
CCCOc1ccc(/C=N/Nc2ccccc2[N+](=O)[O-])c(OCCC)c1	-104	.	-1	0	104*	-1
COc1ccc(S(=O)(=O)Nc2ccc3c(c2)C(=O)N([C@@H](C)CO)C[C@H](C)[C@H](CN(C)C(=O)c2ccccc2)OCCCC[C@@H](C)O3)cc1	.	3[16.7 µM]	-5	.	.	.
COc1ccc(C(=O)N/N=C/c2c(C)nn(-c3ccccc3)c2OC)cc1	-71	.	14	-5	71*	-1
CO[C@@H]1CN(C)C(=O)c2cc(NS(=O)(=O)c3cccc(C)c3)ccc2OC[C@@H](C)N(C(=O)Cc2cccnc2)C[C@H]1C	.	.	3	.	.	.
COc1ccc(/C=N\NC(=O)c2cc(O)c(O)c(O)c2)cc1COc1ccc(C(=O)OCC(C)C)cc1	-79	-3	14	-6	79*	-5
Cc1ccc(S(=O)(=O)NCc2ccco2)c(C)c1C	5	107*	0	0	-5	1
CCOC(=O)Cn1c(=O)oc2cc(S(=O)(=O)N(CCN(C)C)Cc3ccccc3)ccc21	20	-2	0	-2	-20	0
CCCC#Cc1ccc2c(c1)O[C@H](CN(C)Cc1ccncc1)[C@H](C)CN([C@@H](C)CO)S2(=O)=O	.	9[16.7 µM]	-5	.	.	.
CC(C)NC(=O)Nc1ccc2c(c1)CC(=O)N([C@H](C)CO)C[C@@H](C)[C@@H](CN(C)Cc1ccc(C(F)(F)F)cc1)O2	.	-7[16.7 µM]	4	.	.	.
CCOC(=O)c1cc(CC)sc1NC(=O)c1ccc2c(c1)OCCO2	-71	-1	-11	.	71*	0
COc1ccc(/C=N/NC(=O)c2ccc(CN3C(=O)c4cccc5cccc3c45)cc2)cc1O	-22	.	1	77*	22	-1
O=C(C1CC1)N1C[C@@H]2[C@H](c3ccccc31)[C@@H](CO)N2C(=O)Nc1cccc(F)c1	.	40[16.7 µM]	14	.	.	.
Cc1ccc(S(=O)(=O)NCCNc2ccc(Br)c(C)c2)cc1	-4	.	.	39*	4	0
O=C1c2ccccc2-c2onc3c(N4CCN(CCO)CC4)cc(N4CCN(C(=O)c5ccco5)CC4)c1c23	-53	-2	14	-2	53	-3
COc1ccc(C2NC(=S)NC3=C2N2CCC3CC2)cc1 (stereo not drawn)	.	.	+	2	.	-6
CCCC(=O)Nc1ccc(C(=O)Nc2cc(C(F)(F)F)ccc2Cl)cc1	-74	-4	-4	-2	74*	0
COc1ccc(N(CC(=O)NCCc2ccc(OC)c(OC)c2)S(=O)(=O)c2c(C)noc2C)cc1	-3	-6	2	73*	3	0
Cc1noc(C)c1COc1ccc(C(=O)N2CCN(S(=O)(=O)c3ccc(F)cc3)CC2)cc1	-4	.	.	1	4	0
SMILES	SR-BI DiI-HDL act	miR122 inh	ARNT TACC3 PPI	CAL PDZ FP-1	SR-BI DiI inh	CAL PDZ FP-2
O=C(NC[C@H]1[C@H](c2ccccc2)[C@@H](CO)N1Cc1ccccn1)C1CC1	.	-36[16.7 µM]	12	.	.	.
COc1cc(O)c(/C=N/NC(=O)c2ccncc2)c(OC)c1[N+](=O)[O-]	-54	.	65*	.	54	0
O=C(COc1ncnc2sccc12)Nc1ccc2c(c1)OCCO2	-4	-3	-8	44*	4	-1
COc1ccc(C(C)(C)C)cc1NC(=O)COC(=O)c1cnc(C)cn1	-6	-2	0	3	6	-1
C[C@@H]1CCCCO[C@@H](CN(C)C(=O)Nc2ccc3c(c2)OCO3)[C@@H](C)CN([C@H](C)CO)C(=O)c2cc(NC(=O)NC3CCCCC3)ccc2O1	.	-6[16.7 µM]	-9	.	.	.
CCOC(=O)c1c[nH]c2ccc3ccccc3c2c1=O	24	-7	-4	54*	-24	-3
CC(=O)N(C)C[C@H]1Oc2cc(-c3cccc(F)c3)ccc2S(=O)(=O)N([C@@H](C)CO)C[C@@H]1C	.	7[16.7 µM]	-5	.	.	.
CC(=O)NS(=O)(=O)c1ccc(NC(=O)c2cccc(S(=O)(=O)N3CCc4ccccc43)c2)cc1	-5	-1	-3	3	5	-1
CC(=O)Nc1ccc(S(=O)(=O)NCCC(=O)Nc2cccc(Cl)c2)cc1	.	-2	16	-10	.	-3
COC(=O)c1sc2ccccc2c1NC(=O)c1ccc(S(=O)(=O)N2CC(C)CC(C)C2)cc1 (stereo not drawn)	-22	.	-30	0	22	1
O=C(O)c1cccc(-c2ccc(/C=N/Nc3nn[nH]n3)o2)c1	18	.	67*	.	-18	0
COc1ccc(Cc2nnc(N/N=C/c3ccc(O)cc3O)[nH]c2=O)cc1OC	21	.	62*	-1	-21	1
Cc1cc(NS(=O)(=O)c2ccccc2)cc(Cl)c1O	11	?	-6	5	-11	-1
COc1ccc(CN(C)C(=O)CNC(=O)CNC(=O)c2ccc(Cl)cc2Cl)cc1F	-4	.	4	+	4	-1
